In ChEMBL document CHEMBL4229344 (Eur J Med Chem, 2018):

How the values were obtained:
[1] = molecular target: Tyrosine-protein kinase FRK (Homo sapiens) (UniProt P42685); assay: Binding affinity to wild-type human partial length FRK (A215 to F503 residues) expressed in bacterial expression system assessed as residual binding level at 1 uM by Kinomescan method relative to control
How it was run: (§1)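 Kinome-wide competition binding screen against a panel of 468 purified kinases/mutants, with the test compound at a single concentration of 1 μM. Read-out is the relative binding activity of each kinase in the presence of compound.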

[2] = test system: Tyrosine-protein kinase ABL1 (Homo sapiens), P00519 [Q252H]; assay: Binding affinity to human phosphorylated ABL1 Q252H mutant expressed in mammalian expression system assessed as residual binding level at 1 uM by Kinomescan method relative to control
How it was run: (§2)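 Single-concentration (1 μM) competition-binding screen run by KINOMEscan against a panel of 468 purified kinases and mutants. The read-out is the relative binding activity of the test compound to each kinase.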

[3] = molecular target: Serine/threonine-protein kinase PLK2 (Homo sapiens) (UniProt Q9NYY3); assay: Binding affinity to wild-type human partial length PLK2 (H58 to F354 residues) expressed in mammalian expression system assessed as residual binding level at 1 uM by Kinomescan method relative to control
How it was run: (§3)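 KINOMEscan competition binding against a panel of 468 purified kinases/mutants, compound tested at 1 μM; readout is relative binding activity versus control.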

[4] = molecular target: Mitogen-activated protein kinase 4 (Homo sapiens) (UniProt P31152); assay: Binding affinity to wild-type human partial length ERK4 (M1 to L365 residues) expressed in bacterial expression system assessed as residual binding level at 1 uM by Kinomescan method relative to control; how it was run: as §1
[5] = molecular target: Serine/threonine-protein kinase 32A (Homo sapiens) (UniProt Q8WU08); assay: Binding affinity to wild-type human full length YANK1 (M1 to L396 residues) expressed in mammalian expression system assessed as residual binding level at 1 uM by Kinomescan method relative to control
How it was run: (§4)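 Single-concentration KINOMEscan (DiscoverX) binding screen at 1 μM against a panel of 468 purified kinases and mutants. The read-out is binding relative to control.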

[6] = molecular target: Serine/threonine-protein kinase PAK 4 (Homo sapiens) (UniProt O96013); assay: Binding affinity to wild-type human partial length PAK4 (Q144 to R438 residues) expressed in bacterial expression system assessed as residual binding level at 1 uM by Kinomescan method relative to control
[7] = molecular target: Activin receptor type-1B (Homo sapiens) (UniProt P36896); assay: Binding affinity to wild-type human ACVR1B (S187 to I505 residues) expressed in bacterial expression system assessed as residual binding level at 1 uM by Kinomescan method relative to control; how it was run: as §2
[8] = molecular target: Cytoplasmic tyrosine-protein kinase BMX (Homo sapiens) (UniProt P51813); assay: Binding affinity to wild-type human full length BMX (M1 to H675 residues) expressed in bacterial expression system assessed as residual binding level at 1 uM by Kinomescan method relative to control; how it was run: as §2
[9] = molecular target: Ribosomal protein S6 kinase alpha-2 (Homo sapiens) (UniProt Q15349); assay: Binding affinity to wild-type human partial length C-terminal RSK3 kinase domain 2 (V403 to K700 residues) expressed in bacterial expression system assessed as residual binding level at 1 uM by Kinomescan method relative to control
[10] = molecular target: Serine/threonine-protein kinase ULK1 (Homo sapiens) (UniProt O75385); assay: Binding affinity to wild-type human partial length ULK1 (M1 to T309 residues) expressed in mammalian expression system assessed as residual binding level at 1 uM by Kinomescan method relative to control
[11] = molecular target: Uncharacterized serine/threonine-protein kinase SBK3 (Homo sapiens) (UniProt P0C264); assay: Binding affinity to wild-type human partial length SgK110 (L22 to R329 residues) expressed in bacterial expression system assessed as residual binding level at 1 uM by Kinomescan method relative to control; how it was run: as §3
[12] = molecular target: Serine/threonine-protein kinase WNK1 (Homo sapiens) (UniProt Q9H4A3); assay: Binding affinity to wild-type human partial length WNK1 (Q194 to A490 residues) expressed in mammalian expression system assessed as residual binding level at 1 uM by Kinomescan method relative to control
[13] = molecular target: Phosphatidylinositol 4-phosphate 5-kinase type-1 alpha (Homo sapiens) (UniProt Q99755); assay: Binding affinity to wild-type human full length PIP5K1A (M1 to H562 residues) expressed in bacterial expression system assessed as residual binding level at 1 uM by Kinomescan method relative to control; how it was run: as §4
[14] = molecular target: Receptor-type tyrosine-protein kinase FLT3 (Homo sapiens) (UniProt P36888); assay: Binding affinity to wild-type human partial length FLT3 (V592 to Y969 residues) expressed in bacterial expression system assessed as residual binding level at 1 uM by Kinomescan method relative to control
[15] = molecular target: Epidermal growth factor receptor (Homo sapiens) (UniProt P00533); assay: Binding affinity to human partial length EGFR L747-T751del/Sins mutant expressed in bacterial expression system assessed as residual binding level at 1 uM by Kinomescan method relative to control
How it was run: (§5)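 Kinome-wide single-concentration binding screen (KINOMEscan) at 1 μM against a panel of 468 purified kinases and mutants. Read-out is relative binding of each kinase compared with control. Selectivity across the panel was summarised as an S(10) score.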

[16] = molecular target: Casein kinase II subunit alpha' (Homo sapiens) (UniProt P19784); assay: Binding affinity to wild-type human full length CSNK2A2 (M1 to R350 residues) expressed in mammalian expression system assessed as residual binding level at 1 uM by Kinomescan method relative to control; how it was run: as §2
[17] = molecular target: Serine/threonine-protein kinase NLK (Homo sapiens) (UniProt Q9UBE8); assay: Binding affinity to wild-type human full length NLK (M13 to E527 residues) expressed in bacterial expression system assessed as residual binding level at 1 uM by Kinomescan method relative to control
How it was run: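 KINOMEscan competition binding against 468 purified kinases/mutants, test compound at 1 µM; residual binding relative to control.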

[18] = molecular target: Serine/threonine-protein kinase Nek7 (Homo sapiens) (UniProt Q8TDX7); assay: Binding affinity to wild-type human full length NEK7 (M1 to S302 residues) expressed in bacterial expression system assessed as residual binding level at 1 uM by Kinomescan method relative to control; how it was run: as §4
[19] = test system: Mast/stem cell growth factor receptor Kit (Homo sapiens), P10721 [V559D,T670I]; assay: Binding affinity to human partial length KIT V559D/T670I double mutant (Y545 to D952 residues) expressed in bacterial expression system assessed as residual binding level at 1 uM by Kinomescan method relative to control; how it was run: as §5
[20] = molecular target: Platelet-derived growth factor receptor beta (Homo sapiens, UniProt P09619); assay: Inhibition of PDGFRbeta (unknown origin) using poly(4:1 Glu,Tyr) peptide as substrate preincubated for 1 hr followed by addition of ATP and measured after 30 mins by ADP-Glo bioluminescence assay

Compound `Cc1ccc(NC(=O)c2ccc(CN(CCN(C)C)C(=O)c3cccnc3)cc2)cc1Nc1nccc(-c2cccnc2)n1` has an Activity [1] of 80%, an Activity [2] of 100% and an Activity [3] of 87%. For the same compound, the Activity [4] was 89%, the Activity [5] was 100% and the Activity [6] was 98%. The Activity [7] was 100%, the Activity [8] was 100% and the Activity [9] was 88%. It also gave an Activity [10] of 100%, an Activity [11] of 72% and an Activity [12] of 85%. For the same compound, the Activity [13] was 100%, the Activity [14] was 89% and the Activity [15] was 100%. For the same compound, the Activity [16] was 88%, the Activity [17] was 82% and the Activity [18] was 96%. The Activity [19] was 76% and the IC50 [20] was 6.11 µM.
